Reference: ChEMBL document CHEMBL5674868, “Cancer Cells Hijack PRC2 to Modify Multiple Cytokine Pathways” (PLoS One, 2015)
Activity calls are given as the source filed them. The rule behind the calls is not given here.

Key:
Type in all cases: cell-based
[1] = target: Histone-lysine N-methyltransferase EZH2 (Homo sapiens) (UniProt Q15910); assay: Inhibition of EZH2 in human MCF7 cells assessed as effect on HPRT mRNA level after 6 hrs by RT-PCR analysis in presence of IFN-gamma
How it was run: (§1)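 Cells were treated for two four-day cycles with 2 μM GSK343 or UNC1999, then left untreated or stimulated with human IFNγ for 6 h. mRNA was measured by reverse transcription quantitative PCR and normalized to β-actin. Three biological replicates were run per treatment group.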

[2] = target: Histone-lysine N-methyltransferase EZH2 (Homo sapiens) (UniProt Q15910); assay: Inhibition of EZH2 in human ASPC1 cells assessed as effect on IRF1 mRNA level after 6 hrs by RT-PCR analysis in presence of IFN-gamma; how it was run: as §1
[3] = target: Histone-lysine N-methyltransferase EZH2 (Homo sapiens) (UniProt Q15910); assay: Inhibition of EZH2 in human MCF7 cells assessed as decrease in H3K27me3 levels at 2 uM after 6 hrs by Western blot analysis
[4] = target: Histone-lysine N-methyltransferase EZH2 (Homo sapiens) (UniProt Q15910); assay: Inhibition of EZH2 in human A549 cells assessed as increase in LPS-induced PDGFA level for 24 hrs by multiplexing laser bead assay
How it was run: (§2)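 A549 cells were pretreated with vehicle or UNC1999 over two four-day cycles at 2 μM. They were seeded at 3×10^4/well, rested for 4 h, then exposed for 24 h to no stimulus, 5 μg/ml E. coli LPS or 10 U/ml TNFα. Secreted cytokines in the supernatants were quantified by a 41-plex laser bead assay.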

[5] = target: Histone-lysine N-methyltransferase EZH2 (Homo sapiens) (UniProt Q15910); assay: Inhibition of EZH2 in human AsPC1 cells assessed as decrease in H3K27me3 levels at 2 uM after 6 hrs by Western blot analysis
[6] = target: Histone-lysine N-methyltransferase EZH2 (Homo sapiens) (UniProt Q15910); assay: Inhibition of EZH2 in human A549 cells assessed as effect on IRF1 mRNA level after 6 hrs by RT-PCR analysis in presence of IFN-gamma; how it was run: as §1
[7] = target: Histone-lysine N-methyltransferase EZH2 (Homo sapiens) (UniProt Q15910); assay: Inhibition of EZH2 in human MCF7 cells assessed as effect on IRF1 mRNA level after 6 hrs by RT-PCR analysis; how it was run: as §1
[8] = target: Histone-lysine N-methyltransferase EZH2 (Homo sapiens) (UniProt Q15910); assay: Inhibition of EZH2 in human A549 cells assessed as increase in TNF-alpha-induced CXCL-10 level for 24 hrs by multiplexing laser bead assay; how it was run: as §2
[9] = target: Histone-lysine N-methyltransferase EZH2 (Homo sapiens) (UniProt Q15910); assay: Inhibition of EZH2 in human A549 cells assessed as effect on HPRT mRNA level after 6 hrs by RT-PCR analysis in presence of IFN-gamma; how it was run: as §1
[10] = target: Histone-lysine N-methyltransferase EZH2 (Homo sapiens) (UniProt Q15910); assay: Inhibition of EZH2 in human A549 cells assessed as increase in LPS-induced CSF-3 level for 24 hrs by multiplexing laser bead assay; how it was run: as §2
[11] = target: Histone-lysine N-methyltransferase EZH2 (Homo sapiens) (UniProt Q15910); assay: Inhibition of EZH2 in human HeLa cells assessed as effect on HPRT mRNA level after 6 hrs by RT-PCR analysis in presence of IFN-gamma; how it was run: as §1
[12] = target: Histone-lysine N-methyltransferase EZH2 (Homo sapiens) (UniProt Q15910); assay: Inhibition of EZH2 in human HeLa cells assessed as effect on HPRT mRNA level after 6 hrs by RT-PCR analysis; how it was run: as §1
[13] = target: Histone-lysine N-methyltransferase EZH2 (Homo sapiens) (UniProt Q15910); assay: Inhibition of EZH2 in human A549 cells assessed as increase in TNF-alpha-induced IL-6 level for 24 hrs by multiplexing laser bead assay; how it was run: as §2
[14] = target: Histone-lysine N-methyltransferase EZH2 (Homo sapiens) (UniProt Q15910); assay: Inhibition of EZH2 in human HeLa cells assessed as effect on PITX2 mRNA level after 6 hrs by RT-PCR analysis in presence of IFN-gamma; how it was run: as §1
[15] = target: Histone-lysine N-methyltransferase EZH2 (Homo sapiens) (UniProt Q15910); assay: Inhibition of EZH2 in human ASPC1 cells assessed as effect on IRF1 mRNA level after 6 hrs by RT-PCR analysis; how it was run: as §1
[16] = target: Histone-lysine N-methyltransferase EZH2 (Homo sapiens) (UniProt Q15910); assay: Inhibition of EZH2 in human A549 cells assessed as increase in TNF-alpha-induced IL-6 level for 24 hrs by ELISA
How it was run: (§3)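 A549 cells were pretreated for two four-day cycles with 2 μM UNC1999 or with DMSO. They were seeded at 3×10^4/well, allowed to settle for 4 h, then given the indicated concentrations of IFNγ, IL1β, LPS or TNFα for 24 h. Secreted IL6, IL8 or CXCL10 in the supernatant was measured by ELISA in duplicate. n = 3; ANOVA followed by Fisher test.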

[17] = target: Histone-lysine N-methyltransferase EZH2 (Homo sapiens) (UniProt Q15910); assay: Inhibition of EZH2 in human MCF7 cells assessed as effect on IRF1 mRNA level after 6 hrs by RT-PCR analysis in presence of IFN-gamma
How it was run: (§4)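 Cells pretreated for two 4-day cycles with 2 µM GSK343 or UNC1999, then left unstimulated or given human IFNγ for 6 h. RNA reverse-transcribed and measured by quantitative PCR, normalized to β-actin. Three biological replicates per treatment group.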

[18] = target: Histone-lysine N-methyltransferase EZH2 (Homo sapiens) (UniProt Q15910); assay: Inhibition of EZH2 in human A549 cells assessed as increase in TNF-alpha-induced CXCL-1 level for 24 hrs by multiplexing laser bead assay; how it was run: as §2
[19] = target: Histone-lysine N-methyltransferase EZH2 (Homo sapiens) (UniProt Q15910); assay: Inhibition of EZH2 in human A549 cells assessed as increase in TNF-alpha-induced CCL7 level for 24 hrs by multiplexing laser bead assay; how it was run: as §2
[20] = target: Histone-lysine N-methyltransferase EZH2 (Homo sapiens) (UniProt Q15910); assay: Inhibition of EZH2 in human ASPC1 cells assessed as effect on PITX2 mRNA level after 6 hrs by RT-PCR analysis in presence of IFN-gamma; how it was run: as §1
[21] = target: Histone-lysine N-methyltransferase EZH2 (Homo sapiens) (UniProt Q15910); assay: Inhibition of EZH2 in human A549 cells assessed as increase in TNF-alpha-induced PDGFA level for 24 hrs by multiplexing laser bead assay; how it was run: as §2
[22] = target: Histone-lysine N-methyltransferase EZH2 (Homo sapiens) (UniProt Q15910); assay: Inhibition of EZH2 in human A549 cells assessed as increase in TNFalpha-induced CXCL10 level for 24 hrs by ELISA; how it was run: as §3
[23] = target: Histone-lysine N-methyltransferase EZH2 (Homo sapiens) (UniProt Q15910); assay: Inhibition of EZH2 in human ASPC1 cells assessed as effect on HPRT mRNA level after 6 hrs by RT-PCR analysis in presence of IFN-gamma; how it was run: as §1
[24] = target: Histone-lysine N-methyltransferase EZH2 (Homo sapiens) (UniProt Q15910); assay: Inhibition of EZH2 in human A549 cells assessed as increase in TNF-alpha-induced VEGFA level for 24 hrs by multiplexing laser bead assay; how it was run: as §2
[25] = target: Histone-lysine N-methyltransferase EZH2 (Homo sapiens) (UniProt Q15910); assay: Inhibition of EZH2 in human MCF7 cells assessed as effect on PITX2 mRNA level after 6 hrs by RT-PCR analysis in presence of IFN-gamma; how it was run: as §4
[26] = target: Histone-lysine N-methyltransferase EZH2 (Homo sapiens) (UniProt Q15910); assay: Inhibition of EZH2 in human A549 cells assessed as increase in LPS-induced CCL-5 level for 24 hrs by multiplexing laser bead assay; how it was run: as §2
[27] = target: Histone-lysine N-methyltransferase EZH2 (Homo sapiens) (UniProt Q15910); assay: Inhibition of EZH2 in human ASPC1 cells assessed as effect on PITX2 mRNA level after 6 hrs by RT-PCR analysis; how it was run: as §1

Histone-lysine N-methyltransferase EZH2 (Homo sapiens), sequence (Q15910 whole entry, looked up): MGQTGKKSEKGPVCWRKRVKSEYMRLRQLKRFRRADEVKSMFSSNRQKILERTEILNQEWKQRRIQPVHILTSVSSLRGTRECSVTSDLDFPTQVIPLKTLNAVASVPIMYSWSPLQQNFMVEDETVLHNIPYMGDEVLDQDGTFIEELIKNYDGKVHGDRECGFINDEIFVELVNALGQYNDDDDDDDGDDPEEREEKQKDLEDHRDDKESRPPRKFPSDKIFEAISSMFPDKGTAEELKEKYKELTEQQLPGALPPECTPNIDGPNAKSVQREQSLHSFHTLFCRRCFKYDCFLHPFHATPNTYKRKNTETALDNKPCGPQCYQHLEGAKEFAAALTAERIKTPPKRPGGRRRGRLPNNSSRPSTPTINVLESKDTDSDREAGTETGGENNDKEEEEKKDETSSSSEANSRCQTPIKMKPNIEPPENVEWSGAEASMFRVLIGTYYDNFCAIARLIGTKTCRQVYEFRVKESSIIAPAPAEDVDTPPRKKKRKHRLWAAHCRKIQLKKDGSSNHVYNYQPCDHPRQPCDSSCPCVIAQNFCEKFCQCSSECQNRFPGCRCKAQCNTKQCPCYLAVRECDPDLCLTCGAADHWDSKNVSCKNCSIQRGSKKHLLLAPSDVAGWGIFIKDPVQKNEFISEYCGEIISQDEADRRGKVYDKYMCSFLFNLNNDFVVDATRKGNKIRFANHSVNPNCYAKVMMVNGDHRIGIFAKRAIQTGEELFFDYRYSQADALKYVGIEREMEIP

With CCCc1cc(C)[nH]c(=O)c1CNC(=O)c1cc(-c2ccc(N3CCN(C(C)C)CC3)nc2)cc2c1cnn2C(C)C the inhibition [1] was “inactive”, the inhibition [2] was “inactive” and the inhibition [3] was “Active”. For the same molecule, the inhibition [4] was “Active”, the inhibition [5] was “Active” and the inhibition [6] was “inactive”. For the same molecule, the inhibition [7] was “inactive”, the inhibition [8] was “Active” and the inhibition [9] was “inactive”. For the same molecule, the inhibition [10] was “Active”, the inhibition [11] was “inactive” and the inhibition [12] was “inactive”. The inhibition [13] was “Active”, the inhibition [14] was “inactive” and the inhibition [15] was “inactive”. For the same molecule, the inhibition [16] was “Active”, the inhibition [17] was “inactive” and the inhibition [18] was “Active”. The inhibition [19] was “Active”, the inhibition [20] was “inactive” and the inhibition [21] was “Active”. The inhibition [22] was “Active”, the inhibition [23] was “inactive” and the inhibition [24] was “Active”. For the same molecule, the inhibition [25] was “inactive”, the inhibition [26] was “Active” and the inhibition [27] was “inactive”.
